Source: ChEMBL document CHEMBL2169809, “Identification of high-affinity P2Y₁₂ antagonists based on a phenylpyrazole glutamic acid piperazine backbone” (J Med Chem, 2012)

Columns and labels:
Platelet [1] = assay: Inhibition of ADP-stimulated platelet aggregation in human isolated platelets by light transmission aggregometry based Born method; format: functional, cell-based
Method in brief: (§1)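 Platelets were pelleted from PRP (430g, 20 min, room temperature) and resuspended in modified Tyrode's buffer (145 mM NaCl, 5 mM KCl, 5.5 mM glucose, 15 mM Hepes, pH 7.4). CaCl2 (0.5 mM final) was added for 2 min at 37 °C, then fibrinogen (1 mg/mL final), then antagonist. Agonist was ADP, collagen or thrombin (0.1 U/mL final). Born aggregometry with stirring; % inhibition from AUC; IC50 from at least triplicate runs.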

P2Y purinoceptor 12 = P2Y purinoceptor 12 (Homo sapiens, UniProt Q9H244); assay: Displacement of [33P]2-MeS-ADP from human recombinant P2Y12 receptor expressed in CHO cell membranes by scintillation counting method
P2Y purinoceptor 12, sequence (Q9H244 whole entry): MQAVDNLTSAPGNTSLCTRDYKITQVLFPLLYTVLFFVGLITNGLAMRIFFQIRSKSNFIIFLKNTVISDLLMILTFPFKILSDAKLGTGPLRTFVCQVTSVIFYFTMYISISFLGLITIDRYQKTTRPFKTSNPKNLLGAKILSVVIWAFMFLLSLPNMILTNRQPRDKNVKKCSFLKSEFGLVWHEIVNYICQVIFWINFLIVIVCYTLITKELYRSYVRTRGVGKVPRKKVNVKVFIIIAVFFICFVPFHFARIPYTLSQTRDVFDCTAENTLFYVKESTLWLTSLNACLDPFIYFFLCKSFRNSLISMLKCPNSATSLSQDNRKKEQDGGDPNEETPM

Platelet [2] = assay: Inhibition of collagen-stimulated platelet aggregation in human isolated platelets by light transmission aggregometry based Born method; format: functional, cell-based; method in brief: as §1
Platelet [3] = assay: Inhibition of ADP-stimulated platelet aggregation in human platelet rich plasma by 96-well format based turbidimetric method; format: functional
Method in brief: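 Citrated (ACD-A) donor blood was spun at 150g for 15 min at room temperature to give PRP. PRP was adjusted with PPP to 3 × 10^8 platelets/mL. Compound, diluted in NaCl, was preincubated with hPRP for 5 min before ADP was added.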

Platelet [4] = assay: Inhibition of thrombin-stimulated platelet aggregation in human isolated platelets by light transmission aggregometry based Born method; format: functional, cell-based; method in brief: as §1
Platelet [5] = assay: Inhibition of ADP-stimulated platelet aggregation in human platelet rich plasma by light transmission aggregometry based Born method; format: functional, cell-based
P2Y purinoceptor 1 = P2Y purinoceptor 1 (Homo sapiens, UniProt P47900); assay: Displacement of [33P]2-MeS-ADP from human recombinant P2Y1 receptor expressed in CHO cell membranes by scintillation counting method
P2Y purinoceptor 1, sequence (P47900 whole entry): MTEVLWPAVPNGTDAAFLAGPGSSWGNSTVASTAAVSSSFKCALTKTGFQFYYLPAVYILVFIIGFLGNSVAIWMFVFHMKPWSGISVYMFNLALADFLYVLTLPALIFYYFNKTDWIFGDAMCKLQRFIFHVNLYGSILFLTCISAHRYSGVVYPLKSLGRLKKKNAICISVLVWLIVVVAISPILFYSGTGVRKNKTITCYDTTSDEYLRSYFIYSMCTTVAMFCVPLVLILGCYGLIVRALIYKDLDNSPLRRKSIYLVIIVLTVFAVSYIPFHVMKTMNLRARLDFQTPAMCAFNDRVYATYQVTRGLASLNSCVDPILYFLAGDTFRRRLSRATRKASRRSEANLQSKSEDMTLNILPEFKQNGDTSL

Canis familiaris = assay: Antiplatelet aggregatory activity in dog assessed as inhibition of ADP-induced platelet aggregation at 10 mg/kg after 24 hrs; format: functional; details: Canis lupus familiaris
Method in brief: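 Ex vivo dog model: compound given orally at 10 mg/kg. Whole-blood platelet aggregation was measured by impedance 24 h after dosing, with ADP as agonist. Inhibition was calculated from mean area under the curve.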

CCOC(=O)N1CCN(C(=O)CNC(=O)c2cc(OCC(=O)N3CCC[C@H]3C(=O)NC3CCC3)n(-c3ccccc3)n2)CC1
IC50 (Platelet [1]): 99 nM | Ki (P2Y purinoceptor 12): 107 nM | IC50 (Platelet [2]): > 2000 nM | IC50 (Platelet [3]): 90 nM | IC50 (Platelet [4]): > 2000 nM | IC50 (Platelet [5]): 100 nM

CCCCOC(=O)N1CCN(C(=O)CNC(=O)c2cc(OCC(=O)N3CCC[C@H]3C(=O)NC3CCC3)n(-c3ccccc3)n2)CC1
IC50 (Platelet [1]): 22 nM | Ki (P2Y purinoceptor 12): 7.7 nM | Ki (P2Y purinoceptor 1): > 20 µM | IC50 (Platelet [2]): > 2000 nM | IC50 (Platelet [3]): 30 nM | IC50 (Platelet [4]): > 2000 nM | IC50 (Platelet [5]): 46 nM | inhibition in vivo at 10 mg/kg (Canis familiaris): 73%

CCOC(=O)N1CCN(C(=O)[C@H](CCC(=O)O)NC(=O)c2cc(OCC(=O)N3CCC[C@H]3C(=O)NCC3CCC3)n(-c3ccccc3)n2)CC1
Ki (P2Y purinoceptor 12): 19 nM | IC50 (Platelet [3]): 100 nM | IC50 (Platelet [5]): 72 nM

CCCNC(=O)[C@@H]1CCCN1C(=O)COc1cc(C(=O)N[C@@H](CCC(=O)O)C(=O)N2CCN(C(=O)OCC)CC2)nn1-c1ccccc1
Ki (P2Y purinoceptor 12): 66 nM | IC50 (Platelet [3]): 58 nM | IC50 (Platelet [5]): 91 nM

CCOC(=O)N1CCN(C(=O)[C@H](CCC(=O)O)NC(=O)c2cc(OCC(=O)N3CCC[C@H]3C(=O)NC(C)(C)C)n(-c3ccccc3)n2)CC1
Ki (P2Y purinoceptor 12): 41 nM | IC50 (Platelet [3]): 17 nM | IC50 (Platelet [5]): 70 nM

CCOC(=O)N1CCN(C(=O)[C@H](CCC(=O)O)NC(=O)c2cc(OCC(=O)N3CCC[C@H]3C(=O)NC3CCC3)n(-c3ccccc3)n2)CC1
IC50 (Platelet [1]): 7 nM | Ki (P2Y purinoceptor 12): 7.3 nM | Ki (P2Y purinoceptor 1): > 20 µM | IC50 (Platelet [2]): > 2000 nM | IC50 (Platelet [3]): 25 nM | IC50 (Platelet [4]): > 2000 nM | IC50 (Platelet [5]): 9 nM

CCOC(=O)N1CCN(C(=O)[C@H](CCC(=O)O)NC(=O)c2cc(OCC(=O)N3CCC[C@H]3C(=O)NC3CCCC3)n(-c3ccccc3)n2)CC1
Ki (P2Y purinoceptor 12): 20 nM | IC50 (Platelet [3]): 13 nM | IC50 (Platelet [5]): 38 nM

CCOC(=O)N1CCN(C(=O)[C@H](CCC(=O)O)NC(=O)c2cc(OC3(C(=O)OCC)CCC3)n(-c3ccccc3)n2)CC1
IC50 (Platelet [1]): 701 nM | Ki (P2Y purinoceptor 12): 139 nM | Ki (P2Y purinoceptor 1): > 20 µM | IC50 (Platelet [2]): > 2000 nM | IC50 (Platelet [3]): 3300 nM | IC50 (Platelet [4]): > 2000 nM | IC50 (Platelet [5]): 2930 nM

CCOC(=O)COc1cc(C(=O)N[C@@H](CCC(=O)O)C(=O)N2CCN(C(=O)OCC)CC2)nn1-c1ccccc1
Ki (P2Y purinoceptor 12): 372 nM | IC50 (Platelet [3]): 2250 nM | IC50 (Platelet [5]): 2480 nM

CCOC(=O)N1CCN(C(=O)[C@H](CCC(=O)O)NC(=O)c2cc(OCC(=O)C(C)(C)C)n(-c3ccccc3)n2)CC1
Ki (P2Y purinoceptor 12): 242 nM | IC50 (Platelet [3]): 3730 nM | IC50 (Platelet [5]): 2460 nM

CCOC(=O)N1CCN(C(=O)[C@H](CCC(=O)O)NC(=O)c2cc(OCC(=O)C3CC3)n(-c3ccccc3)n2)CC1
Ki (P2Y purinoceptor 12): 249 nM | IC50 (Platelet [3]): 2600 nM | IC50 (Platelet [5]): 2510 nM
